# From ChEMBL document CHEMBL4513216, “Probing the Open Global Health Chemical Diversity Library for Multistage-Active Starting Points for Next-Generation Antimalarials” (ACS Infect Dis, 2020)
# Assay: Toxicity liver stage against HepG2, at 10uM
# Format: cell-based
# Design: test concentration 10 uM, cell line HepG2-A16-CD81EGFP
# Details: human, HepG2-A16-CD81EGFP cells; read-out: INHIBITION
# Outline: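 Uninfected HepG2-A16-CD81EGFP cells, 3 × 10^3 per well, 1536-well, plated on prespotted compound at 10 μM final, parasite-free screening media added to match infected plates; puromycin 10 μM positive, DMSO 0.5% negative; run in parallel with 48 h PbLuc assay at 37 °C, 5% CO2; viability by CellTiter-Glo luminescence, normalized to controls.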
row,Compound,cytotoxicity at 10 µM
1,COc1ccccc1-c1ncc(CN2C[C@H](O)[C@@H](N3CCCC3)C2)s1,-6.34%
2,Cc1ccnc(N2CCC(=O)N(Cc3ccc(F)cc3)C(C(C)C)C2)n1 (stereo not given),0.538%
3,N#Cc1ccc(NC2CCN(c3ncccn3)CC2)cc1Cl,8.8%
4,CCC(=O)N1CCCN(C(=O)c2cc(C)cc(Br)c2O)CC1,7.12%
5,CC(=O)N1CCCN(C(=O)NC(C)Cn2ccnc2)CC1 (stereo not given),4.52%
6,CC(=O)NCc1ccc(C(=O)N2CCCC2c2cnn(C)c2)cc1 (stereo not given),-13.5%
7,COc1ccc(NCC2(O)CCNCC2)cc1OC,6.2%
8,CCN1CC2(CC1=O)CN(C(=O)COC)CCN(S(C)(=O)=O)C2 (stereo not given),0.165%
9,CCn1cc(CN2CCN(Cc3cccc(OC)c3)C(=O)C2)cc1C#N,2.96%
10,O=C1CO[C@@H]2CN(C3CCOCC3)C[C@H]2N1Cc1ccncc1,-151%
11,COCCN1CCN(Cc2cccnc2)[C@H]2CS(=O)(=O)C[C@H]21,6.03%
12,CN1CCC(N2CC[C@@H]3[C@@H](CCC(=O)N3CCC3=CCCCC3)C2)CC1,-6.53%
13,NC(=O)COc1ccc(CNCc2ccc(F)c(F)c2)cc1,-15.2%
14,Cn1cc(N2CC3(COCCN(Cc4ccccn4)C3)OCC2=O)cn1 (stereo not given),-79.1%
15,COc1ccccc1Oc1ncccc1CNC(=O)[C@@H](C)NC(C)=O,-2.61%
16,CC1COCCN1Cc1nc(-c2ccc(Br)s2)no1 (stereo not given),-2.45%
17,Cc1nn(CC(=O)N2CCN(c3ccc(F)cc3)CC2)c(C)c1Cl,6.87%
18,CC(=O)C(Cc1ccccc1)NC(=O)CSc1nncn1C (stereo not given),3.16%
19,CCC(C)(O)CNC(=O)Nc1ccc(C)cc1Br (stereo not given),-9.95%
20,NC(=O)C1CCCN1Cc1cccc(NC(=O)c2cc(Cl)cc(Cl)c2)c1 (stereo not given),21.3%
21,O=C(NCCN1CCOCC1)c1cnc(Cc2ccc(F)cc2)s1,16.7%
22,CCCOC1CCCN(c2ncnc3c2CCN(C(=O)C2CC2)C3)C1 (stereo not given),4.84%

row,Compound,cytotoxicity at 10 µM
1,Cn1cc(C(=O)N2CCN(Cc3ccccn3)CC2)ccc1=O,6.85%
2,COCc1nc2cc3c(cc2c(=O)o1)OCCCO3,1.19%
3,CO[C@@H]1CCN(c2ncc(F)cn2)[C@@H]2CN(Cc3cccnc3)C[C@@H]21,11.8%
4,CCc1noc(CN2CCN(C(=O)C3CC3)CC2)n1,-1.88%
5,O=C(O)c1cnc(N2CCCC2)nc1COc1ccc(F)cc1,-1.14%
6,Cc1ccc(C(=O)N2CC3(CCCCC3)c3cc(C(=O)O)ccc32)cn1,11.2%
7,CCOc1ccc(S(=O)(=O)NCCc2ccc(N(C)C)cc2)cc1F,-3.56%
8,Cc1cccc(-n2cnc(Cl)c2C(=O)O)c1,-1.26%
9,CCC(c1ccccc1)N1CCN(C(=O)c2cc(C(N)=O)c[nH]2)CC1 (stereo not given),2.96%
10,COCCN1C(=O)C[C@H]2[C@H]1CCN2Cc1cccc(C#N)c1,2.55%
11,CCc1c(C)n(CCOC)c2nc3ccccc3n2c1=O,-0.277%
12,COc1cc(Cl)cc(CN2CCCC(N3CCOCC3)C2)c1OC (stereo not given),0.944%
13,NC(=O)c1cccc(NC(=O)CSc2ccc3c(c2)CCC3)c1,21.4%
14,NC(=O)CN1CCC(NC2CCCCc3ccccc32)CC1 (stereo not given),-7.86%
15,Cc1cc(NCc2ccc(O)cc2)n2nc(C)cc2n1,-0.881%
16,CCOc1ccc(NC(C)C(=O)Nc2cc(C)no2)cc1 (stereo not given),7.04%
17,Cc1ccccc1NC(=O)N1CC[C@@H]2CN(CC(C)C)S(=O)(=O)[C@@H]2CC1,-0.567%
18,COCCc1nnc(NC(=O)CCCc2ccccc2)o1,-4.34%
19,COc1ccc(CNC(=O)Nc2ccc(=O)n(C)c2)cc1,1.92%
20,CCCS(=O)(=O)N1CCN(C(=O)CO)CC1,-1.96%
21,Cc1cccc(N2CCC3(CCCN3Cc3cnn(C)c3C)CC2)n1,-2.35%
22,CN(C)c1cncc(C2CCN(CC(N)=O)CC2)n1,3.07%

row,Compound,cytotoxicity at 10 µM
1,CC(C)N1CCCC(Cc2nccnc2Cl)C1 (stereo not given),-3.22%
2,Cc1cccc(C)c1Nc1noc2c1CN(C(=O)c1ccn(C)n1)CC2,5.69%
3,Cc1nc(N2CCC(C(O)c3nccn3C)CC2)c2cccnc2n1 (stereo not given),1.46%
4,O=C(CCN1CCCCCC1c1ccco1)N1CCOCC1 (stereo not given),6.14%
5,CN(C)c1ccc(CNc2cncc(-n3cccn3)n2)cc1,-7.31%
6,Cc1cc(C)cc(-n2ncc3c2CCCC3N)c1 (stereo not given),7.63%
7,COCC(=O)N1CCc2c(CNS(C)(=O)=O)n[nH]c2C1,4.32%
8,CCCNC(=O)c1nn(CC)cc1NC(=O)c1cn(C)nc1C,-5.63%
9,CN(C)C1Cc2ccccc2N(S(=O)(=O)c2ccccc2C#N)C1 (stereo not given),0.71%
10,CCOC(=O)c1cc2c(=O)[nH]c(=O)n(CCc3ccccc3)c2nc1C,-6.28%
11,CN(C)C(=O)CN1CCOCC2(CCN(CC3CCOC3)CC2)C1 (stereo not given),7.54%
12,c1cncc(-c2ccc3c(c2)C2(CCNCC2)CC3)c1,4.59%
13,Cc1cc(=O)c(C(=O)N2CCCCC2c2ccc(F)cc2)c[nH]1 (stereo not given),3.71%
14,CCN(CC)C(=O)C1CCCN1C(=O)c1cccc(-n2cnnn2)c1 (stereo not given),-14.9%
15,CC(=O)N1CCC(NC(=O)c2cc(S(N)(=O)=O)ccc2C)CC1,11.7%
16,CCOc1ccccc1C(=O)NS(=O)(=O)c1ccc2c(c1)OCCCO2,5.04%
17,O=C(c1ccsc1)N1CCc2nnc(COc3cncnc3)n2CC1,1.72%
18,O=C(CSc1nccc(-c2ccc3c(c2)OCO3)n1)N1CCOCC1,-8.3%
19,COc1ccc(CN(C)[C@@H]2COC[C@H]2c2ccc(F)cc2)cc1,10.9%
20,Cc1cnn(CCNCc2nc(Cc3ccccc3)no2)c1,-7.7%
21,Cc1ncsc1C(=O)N(C)Cc1ccc(Br)o1,-39.3%
22,O=C(C1CCCC1)N1CC2(CCN(C3COC3)C2)Cc2ccccc21 (stereo not given),10.1%

row,Compound,cytotoxicity at 10 µM
1,Cc1ccc(CNCc2nccn2C)c(OCC2CC2)c1,-4.52%
2,CN(Cc1ncc(C(C)(C)C)o1)CC1CCCN1c1cccnn1 (stereo not given),-5.52%
3,CCc1nnc(CN(CC)C(=O)C2CCC(=O)N(C3CCCC3)C2)o1 (stereo not given),2.01%
4,CCCn1ccc(C(=O)N2CCOC(c3nc(-c4cccs4)no3)C2)n1 (stereo not given),8.54%
5,CC(C)(C)OC(=O)N[C@@H]1C[C@@H](O)CN(C(=O)c2ccc(F)cc2)C[C@H]1O,2.57%
6,Cc1nn(C)c(C)c1C1CCCN1Cc1nc(C)c2ccccc2n1 (stereo not given),-3.9%
7,Nc1cc(CC2COc3ccccc3C2)ccn1 (stereo not given),-0.911%
8,Cc1cc(Br)ccc1C(=O)NCCN1CCCCCC1,-11.6%
9,Cn1nc2c(c1NC(=O)c1cccs1)CCC2,6.16%
10,CCOCc1nn(CC2CC2)c2c1CN(Cc1cccs1)CC2,-108%
11,O=C(c1cnc2c(cnn2C2CCCC2)c1)N1CCN(CCO)CC1,-17.2%
12,Cc1cnccc1CN1C[C@@H](O)[C@H](Oc2ccccc2)C1,1.85%
13,CCN1CC(Oc2ccc(Cl)cc2)=NC(SCC(=O)c2ccccc2)=N1,0.515%
14,CN1CCCC1CNC(=O)CCCOc1cccc(F)c1 (stereo not given),-9.54%
15,CC1CCN(c2nc3cn(-c4ccc5c(c4)OCO5)c(=O)c-3c[nH]2)CC1,-14%
16,Cc1ccc(F)cc1S(=O)(=O)NCc1cccc(CS(C)(=O)=O)c1,-10.6%
17,CCOC(=O)N1CCNC(c2cccs2)C1 (stereo not given),-147%
18,COc1ccc(-c2nc3c([nH]2)CCCNC3=O)cc1OC,26.6%
19,CC(C)c1nn(C)c(Cl)c1CNCC(O)c1cccc(F)c1 (stereo not given),-1.83%
20,Cc1cnc(C(=O)N2C[C@@H]3[C@@H](C2)OCC(=O)N3CC2CCCC2)cn1,-3.78%
21,O=c1[nH]c(COc2cccc(F)c2)nc2c1CCNC2,10.1%
22,O[C@]12CCNC[C@H]1CN(c1ccnc3ccccc13)CC2,8.33%

row,Compound,cytotoxicity at 10 µM
1,Cc1ccc(F)c(S(=O)(=O)Nc2cn(C)cc(Br)c2=O)c1,-7.73%
2,Cc1cc(C)n(C2CN(c3nc(-c4ccncc4)nc4c3CCC4)C2)n1,-33.6%
3,c1ccc(-c2noc3c2CN(CC2CC2)CC3)cc1,-13.2%
4,O=C(NCCOc1ncc(Cl)cc1Cl)c1cccnc1,-3.23%
5,NC(=O)c1ccc(NC2CCOC3(CCCC3)C2)nn1 (stereo not given),-3.13%
6,O=C1CCC2(CCCN(C(=O)c3cnccn3)CC2)N1 (stereo not given),-2.66%
7,CCOC(=O)CC(C)NC(=O)c1cn(Cc2ccccc2F)nn1 (stereo not given),-4.75%
8,CCc1nc(NCCCn2cccn2)c2c(n1)c(C)nn2CC,6.36%
9,COCCn1ccc2ccc(NC(=O)NCc3noc(C)n3)cc21,7.36%
10,CCn1cnnc1C1CCN(C(=O)c2cc3c(s2)CCOC3)CC1,-6.37%
11,COc1cc(C)nc(N2CCN(C(=O)c3cc(Cl)c[nH]3)CC2)n1,7.32%
12,Cc1ncccc1NC(=O)[C@@H]1CC[C@@H]2[C@@H](CCN2Cc2cnn(C)c2)O1,-0.335%
13,CN1CCCN(CC(=O)N2CCc3[nH]c(-c4ccccc4)nc3C2)CC1,-0.0342%
14,Cc1ccc(OCC(=O)NCC(C)C)nc1,-18.3%
15,Nc1nc(Sc2cccs2)cc(N2CC[C@H](CO)[C@H](O)C2)n1,2.68%
16,CCN(Cc1cnn(CC)c1)C(=O)CN1C(=O)CCc2ccccc21,-2.17%
17,Nc1nc(CC(=O)N2CCCC(CCc3cccc(F)c3)C2)cc(=O)[nH]1 (stereo not given),-6.12%
18,COc1ncc(NC(=O)Nc2cc(C)ccc2OC)cn1,2.76%
19,Cc1ccc(C2CSCCN2C(=O)c2ccc(C(N)=O)cc2)o1 (stereo not given),-2.12%
20,Cc1ccc(NC2CCN(C(=O)C(C)n3cncn3)CC2)nn1 (stereo not given),-14.2%
21,O=C(Nc1cnccn1)[C@@H]1CC[C@@H]2[C@@H](CCN2Cc2nccs2)O1,-136%
22,CNc1[nH]nc(N)c1C(=O)Nc1ccccc1,6.56%
